According to ChEMBL document CHEMBL1140462, “Convenient synthesis of indeno[1,2-c]isoquinolines as constrained forms of 3-arylisoquinolines and docking study of a topoisomerase I inhibitor into DNA-topoisomerase I complex” (Bioorg Med Chem Lett, 2007):
The source made the active and inactive calls. The calls are words filed in the database; no cut-off is given here.

Assays:
A549 = test: Cytotoxicity against human A549 cells by SRB assay; format: functional, cell-based
Outline: (§1)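 Panel of four human tumour lines: A549 (lung), SKOV-3 (ovarian), SK-MEL-2 (melanoma) and HCT 15 (colon). Each was exposed to compound in vitro, and cytotoxicity was read out by sulforhodamine B (SRB) staining.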

HCT-15 = test: Cytotoxicity against human HCT15 cells by SRB assay; format: functional, cell-based; outline: as §1
[1] = Cytotoxicity against human OV3 cells by SRB assay; format: functional, cell-based; outline: as §1
SK-MEL-2 = test: Cytotoxicity against human SK-MEL-2 cells by SRB assay; format: functional, cell-based; outline: as §1
[2] = target: T1, DNA topoisomerase 1 (Homo sapiens) (UniProt P11387); test: Inhibition of topoisomerase 1 by supercoiled DNA unwinding method relative to camptothecin; format: functional
T1 sequence (whole entry): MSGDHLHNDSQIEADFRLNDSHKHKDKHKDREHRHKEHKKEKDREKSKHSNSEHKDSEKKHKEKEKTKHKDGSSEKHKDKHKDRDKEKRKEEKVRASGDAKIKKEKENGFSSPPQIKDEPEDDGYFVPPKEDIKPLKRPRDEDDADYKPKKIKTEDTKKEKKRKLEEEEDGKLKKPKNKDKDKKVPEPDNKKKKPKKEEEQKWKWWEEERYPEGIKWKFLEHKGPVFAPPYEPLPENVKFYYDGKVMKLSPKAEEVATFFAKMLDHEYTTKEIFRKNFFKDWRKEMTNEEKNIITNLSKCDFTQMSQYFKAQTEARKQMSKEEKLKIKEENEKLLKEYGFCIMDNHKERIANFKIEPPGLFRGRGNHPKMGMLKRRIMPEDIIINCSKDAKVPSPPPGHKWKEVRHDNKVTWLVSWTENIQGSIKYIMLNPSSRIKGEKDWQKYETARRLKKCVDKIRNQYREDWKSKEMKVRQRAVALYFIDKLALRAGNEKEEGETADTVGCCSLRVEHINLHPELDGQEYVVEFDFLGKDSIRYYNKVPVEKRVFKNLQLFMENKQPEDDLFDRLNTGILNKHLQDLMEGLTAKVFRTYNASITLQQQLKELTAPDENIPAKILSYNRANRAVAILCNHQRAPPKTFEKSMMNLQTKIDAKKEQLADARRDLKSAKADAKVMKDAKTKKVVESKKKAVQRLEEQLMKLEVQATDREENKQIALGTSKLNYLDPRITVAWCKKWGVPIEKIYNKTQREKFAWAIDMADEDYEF

CC[C@@]1(O)C(=O)OCc2c1cc1n(c2=O)Cc2cc3ccccc3nc2-1 [CAMPTOTHECIN]
IC50 (A549): 0.067 µM | IC50 (HCT-15): 0.08 µM | IC50 [1]: 0.024 µM | IC50 (SK-MEL-2): 0.075 µM | Activity [2]: Active

Cn1c2c(c3ccccc3c1=O)Cc1ccccc1-2
IC50 (A549): 30.1 µM | IC50 (HCT-15): 20.5 µM | IC50 [1]: 30.6 µM | IC50 (SK-MEL-2): 130 µM

CCOC1c2ccccc2-c2c1c1cc(C)ccc1c(=O)n2C (stereo not drawn)
IC50 (A549): 90 µM | IC50 (HCT-15): 20.6 µM | IC50 [1]: 70.9 µM | IC50 (SK-MEL-2): 40.9 µM

CCCOC1c2ccccc2-c2c1c1cc(C)ccc1c(=O)n2C (stereo not drawn)
IC50 (A549): 40.6 µM | IC50 (HCT-15): 10.9 µM | IC50 [1]: 70.7 µM | IC50 (SK-MEL-2): 80.3 µM

COc1ccc(Cn2c3c(c4cc(C)ccc4c2=O)C(O)c2ccccc2-3)cc1 (stereo not drawn)
IC50 (A549): 100 µM | IC50 (HCT-15): 20.2 µM | IC50 [1]: 71 µM | IC50 (SK-MEL-2): 181 µM

CCCCCOC1c2ccccc2-c2c1c1cc(C)ccc1c(=O)n2Cc1ccc(OC)cc1 (stereo not drawn)
IC50 (A549): 11.2 µM | IC50 (HCT-15): 5.59 µM | IC50 [1]: 5.7 µM | IC50 (SK-MEL-2): 11.2 µM

Cn1c2c(c3ccccc3c1=O)C(=O)c1ccccc1-2
IC50 (A549): 23.5 µM | IC50 (HCT-15): 30.6 µM | IC50 [1]: 81 µM | IC50 (SK-MEL-2): 90.2 µM

CCCCCOC1c2ccccc2-c2c1c1cc(C)ccc1c(=O)n2C (stereo not drawn)
IC50 (A549): 16.2 µM | IC50 (HCT-15): 22 µM | IC50 [1]: 13.3 µM | IC50 (SK-MEL-2): 26.5 µM

CCCCOC1c2ccccc2-c2c1c1cc(C)ccc1c(=O)n2Cc1ccc(OC)cc1 (stereo not drawn)
IC50 (A549): 3.24 µM | IC50 (HCT-15): 4.4 µM | IC50 [1]: 2.01 µM | IC50 (SK-MEL-2): 3.37 µM

COC1c2ccccc2-c2c1c1cc(C)ccc1c(=O)n2C (stereo not drawn)
IC50 (A549): 130 µM | IC50 (HCT-15): 20.9 µM | IC50 [1]: 60.1 µM | IC50 (SK-MEL-2): 70.3 µM

COc1ccc(Cn2c3c(c4cc(C)ccc4c2=O)C(OC)c2ccccc2-3)cc1 (stereo not drawn)
IC50 (A549): 10.2 µM | IC50 (HCT-15): 1.11 µM | IC50 [1]: 1.36 µM | IC50 (SK-MEL-2): 15.2 µM

COc1ccc(Cn2c3c(c4cc(C)ccc4c2=O)C(OC(C)C)c2ccccc2-3)cc1 (stereo not drawn)
IC50 (A549): 6.22 µM | IC50 (HCT-15): 0.91 µM | IC50 [1]: 1.21 µM | IC50 (SK-MEL-2): 2.43 µM | Activity [2]: Active

COc1cccc2c1C(=O)c1c(O)c3c(c(O)c1C2=O)C[C@@](O)(C(=O)CO)C[C@@H]3O[C@H]1C[C@H](N)[C@H](O)[C@H](C)O1 (stereo in doubt) [DOXORUBICIN]
IC50 [1]: 1.17 µM

CCCCOC1c2ccccc2-c2c1c1cc(C)ccc1c(=O)n2C (stereo not drawn)
IC50 (A549): 110 µM | IC50 (HCT-15): 10.2 µM | IC50 [1]: 30.5 µM | IC50 (SK-MEL-2): 20.9 µM

CCOC1c2ccccc2-c2c1c1cc(C)ccc1c(=O)n2Cc1ccc(OC)cc1 (stereo not drawn)
IC50 (A549): 6.71 µM | IC50 (HCT-15): 1.93 µM | IC50 [1]: 5.89 µM | IC50 (SK-MEL-2): 3.6 µM

COc1ccc(Cn2c3c(c4cc(C)ccc4c2=O)C(OCC(C)C)c2ccccc2-3)cc1 (stereo not drawn)
IC50 (A549): 1.87 µM | IC50 [1]: 1.63 µM | IC50 (SK-MEL-2): 2.07 µM | Activity [2]: Active

COc1ccc(Cn2c3c(c4cc(C)ccc4c2=O)Cc2ccccc2-3)cc1
IC50 (A549): 51 µM | IC50 (HCT-15): 8.9 µM | IC50 [1]: 23.2 µM | IC50 (SK-MEL-2): 31.9 µM

COc1ccc(Cn2c3c(c4cc(C)ccc4c2=O)C(=O)c2ccccc2-3)cc1
IC50 (A549): 155 µM | IC50 (HCT-15): 171 µM | IC50 [1]: 102 µM | IC50 (SK-MEL-2): 158 µM

CCCOC1c2ccccc2-c2c1c1cc(C)ccc1c(=O)n2Cc1ccc(OC)cc1 (stereo not drawn)
IC50 (A549): 3.45 µM | IC50 (HCT-15): 1.42 µM | IC50 [1]: 5.76 µM | IC50 (SK-MEL-2): 6.26 µM | Activity [2]: Active

Cc1ccc2c(=O)n(C)c3c(c2c1)C(=O)c1ccccc1-3
IC50 (A549): 20.1 µM | IC50 (HCT-15): 14.3 µM | IC50 [1]: 16.3 µM | IC50 (SK-MEL-2): 17.1 µM

Cc1ccc2c(=O)n(C)c3c(c2c1)C(OCC(C)C)c1ccccc1-3 (stereo not drawn)
IC50 (A549): 28.2 µM | IC50 (HCT-15): 27.4 µM | IC50 [1]: 38.4 µM | IC50 (SK-MEL-2): 10.5 µM

Cc1ccc2c(=O)n(C)c3c(c2c1)Cc1ccccc1-3
IC50 (A549): 130 µM | IC50 (HCT-15): 20.1 µM | IC50 [1]: 261 µM | IC50 (SK-MEL-2): 80.3 µM
